Converted amounts (≈) assume the structure as drawn.
Experiments:
Mus musculus [1] = assay: Concentration of 9-[4-Hydroxy-3-(hydroxymethyl)but-1-yl)guanine in blood of mice after 0.25 hours upon oral administration; assay type: functional, organism-based
How it was run: (§1)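 Female Balb/c mice (20 g), food withheld 18 h, got one oral gavage dose of 0.2 mmol/kg in 0.1 mL 1% (carboxymethyl)cellulose. Blood was drawn by heparinized cardiac puncture at 0.25, 1 and 3 h, with three mice pooled per time point. It was treated with an equal volume of 16% TCA, centrifuged and NaHCO3-neutralized. The guanine analyte was measured by C18 HPLC at 254 nm in duplicate.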

Mus musculus [2] = assay: Concentration of 9-[4-Hydroxy-3-(hydroxymethyl)but-1-yl)guanine in blood of mice after 3 hours upon oral administration; assay type: functional, organism-based; how it was run: as §1
Mus musculus [3] = assay: Concentration of 2-Amino-9-(4-hydroxy-3-hydroxymethyl)but-1-yl)purine in blood of mice after 1 hour upon oral administration; assay type: functional, organism-based
How it was run: (§2)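 Single oral gavage dose of 0.2 mmol/kg in 0.1 mL 1% (carboxymethyl)cellulose to female Balb/c mice (20 g), fasted 18 h. Heparinized cardiac-puncture blood was taken at 0.25, 1 and 3 h, pooled equally from three mice per time point, and deproteinized with an equal volume of 16% TCA. Supernatant was neutralized with NaHCO3 and run on C18 HPLC in duplicate in 5 mM KH2PO4. The 2-aminopurine was read at 310 nm; detection limit 1 μM.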

[4] = Aqueous solubility at 25 degrees Centigrade; assay type: physicochemical; conditions: water; read-out: S
Mus musculus [5] = assay: Concentration of 2-Amino-9-(4-hydroxy-3-hydroxymethyl)but-1-yl)purine in blood of mice after 0.25 hours upon oral administration; assay type: functional, organism-based; how it was run: as §2
[6] = Solubility in water; assay type: physicochemical; conditions: read-out: S
Mus musculus [7] = assay: Concentration of 2-Amino-9-(4-hydroxy-3-hydroxymethyl)but-1-yl)purine in blood of mice after 3 hours upon oral administration; assay type: functional, organism-based; how it was run: as §2
Mus musculus [8] = assay: Concentration of 9-[4-Hydroxy-3-(hydroxymethyl)but-1-yl)guanine in blood of mice after 1 hour upon oral administration; assay type: functional, organism-based; how it was run: as §1
Mus musculus [9] = assay: Concentration of 9-[4-Hydroxy-3-(hydroxymethyl)but-1-yl)guanine in blood of mice after 3 hour upon oral administration; assay type: functional, organism-based; how it was run: as §1
Mus musculus [10] = assay: Concentration of 2-Amino-9-(4-hydroxy-3-hydroxymethyl)but-1-yl)purine in blood of mice after 1 hours upon oral administration; assay type: functional, organism-based; how it was run: as §2

CC(=O)OCC(CCn1cnc2cnc(N)nc21)COC(C)=O [FAMCICLOVIR]
Concentration (Mus musculus [1]): 74 µM | Concentration (Mus musculus [2]): 1.1 µM | Concentration (Mus musculus [3]): 3 µM | solubility [4]: > 300 mg/mL | Concentration (Mus musculus [5]): 69 µM | solubility [6]: 20 mg/mL (≈ 62.2 mM) | Concentration (Mus musculus [7]): < 1 µM | Concentration (Mus musculus [8]): 17 µM

Nc1ncc2ncn(CCC(CO)COC(=O)c3ccccc3)c2n1 (stereo unspecified)
Concentration (Mus musculus [1]): 63 µM | Concentration (Mus musculus [2]): 1.1 µM | Concentration (Mus musculus [3]): 8 µM | Concentration (Mus musculus [5]): 71 µM | Concentration (Mus musculus [7]): < 1 µM | Concentration (Mus musculus [8]): 26 µM

Nc1ncc2ncn(CCC(CO)COP(=O)(O)O)c2n1 (stereo unspecified)
Concentration (Mus musculus [1]): 8.7 µM | Concentration (Mus musculus [5]): 4 µM | Concentration (Mus musculus [9]): 5.2 µM | Concentration (Mus musculus [7]): 1 µM | Concentration (Mus musculus [10]): 8 µM | Concentration (Mus musculus [8]): 17 µM

CCOc1nc(N)nc2c1ncn2CCC(CO)CO
Concentration (Mus musculus [1]): 6.8 µM | Concentration (Mus musculus [2]): 0.9 µM | Concentration (Mus musculus [3]): 11 µM | Concentration (Mus musculus [5]): 25 µM | Concentration (Mus musculus [7]): < 1 µM | Concentration (Mus musculus [8]): 8 µM

Nc1nc(OCc2ccccc2)c2ncn(CCC(CO)CO)c2n1
Concentration (Mus musculus [1]): 1.8 µM | Concentration (Mus musculus [2]): 0.5 µM | Concentration (Mus musculus [3]): 2 µM | Concentration (Mus musculus [5]): 3 µM | Concentration (Mus musculus [7]): < 1 µM | Concentration (Mus musculus [8]): 2.1 µM

CCCCOc1nc(N)nc2c1ncn2CCC(CO)CO
Concentration (Mus musculus [1]): 5.7 µM | Concentration (Mus musculus [2]): < 0.5 µM | Concentration (Mus musculus [3]): 11 µM | Concentration (Mus musculus [5]): 19 µM | Concentration (Mus musculus [7]): 1 µM | Concentration (Mus musculus [8]): 5.2 µM

COc1nc(N)nc2c1ncn2CCC(CO)CO
Concentration (Mus musculus [1]): 0.6 µM | Concentration (Mus musculus [2]): < 0.5 µM | Concentration (Mus musculus [3]): 7 µM | Concentration (Mus musculus [5]): 8 µM | Concentration (Mus musculus [7]): 2 µM | Concentration (Mus musculus [8]): 0.9 µM

Nc1ncc2ncn(CCC3COP(=O)(O)OC3)c2n1 (stereo unspecified)
Concentration (Mus musculus [1]): 1 µM | Concentration (Mus musculus [2]): 2.6 µM | Concentration (Mus musculus [3]): < 1 µM | Concentration (Mus musculus [5]): < 1 µM | Concentration (Mus musculus [7]): < 1 µM | Concentration (Mus musculus [8]): 1 µM

Nc1ncc2ncn(CCC(CO)CO)c2n1 [6-DEOXY PENCICLOVIR]
Concentration (Mus musculus [1]): 16 µM | Concentration (Mus musculus [2]): 3.2 µM | Concentration (Mus musculus [3]): 4 µM | solubility [4]: 120 mg/mL (≈ 506 mM) | Concentration (Mus musculus [5]): 8 µM | Concentration (Mus musculus [7]): 1 µM | Concentration (Mus musculus [8]): 13 µM

CC(C)Oc1nc(N)nc2c1ncn2CCC(CO)CO
Concentration (Mus musculus [1]): 9.2 µM | Concentration (Mus musculus [2]): < 0.5 µM | Concentration (Mus musculus [3]): 12 µM | Concentration (Mus musculus [5]): 43 µM | Concentration (Mus musculus [7]): 1 µM | Concentration (Mus musculus [8]): 3.8 µM

CCC(=O)OCC(CCn1cnc2cnc(N)nc21)COC(=O)CC
Concentration (Mus musculus [1]): 79 µM | Concentration (Mus musculus [2]): 2.1 µM | Concentration (Mus musculus [3]): 9 µM | solubility [4]: 19 mg/mL (≈ 54.4 mM) | Concentration (Mus musculus [5]): 92 µM | Concentration (Mus musculus [7]): < 1 µM | Concentration (Mus musculus [8]): 26 µM

CC(=O)OCC(CCn1cnc2c(O)nc(N)nc21)COC(C)=O
solubility [4]: 6.7 mg/mL (≈ 19.9 mM)

CC(=O)OCC(CO)CCn1cnc2cnc(N)nc21 (stereo unspecified)
Concentration (Mus musculus [1]): 51 µM | Concentration (Mus musculus [2]): 1.2 µM | Concentration (Mus musculus [3]): 3 µM | Concentration (Mus musculus [5]): 38 µM | Concentration (Mus musculus [7]): < 1 µM | Concentration (Mus musculus [8]): 20 µM

Nc1nc(Oc2ccccc2)c2ncn(CCC(CO)CO)c2n1
Concentration (Mus musculus [1]): < 0.5 µM | Concentration (Mus musculus [2]): < 0.5 µM | Concentration (Mus musculus [3]): 7 µM | Concentration (Mus musculus [5]): 8 µM | Concentration (Mus musculus [7]): < 1 µM | Concentration (Mus musculus [8]): < 0.5 µM

CC1(C)OCC(CCn2cnc3cnc(N)nc32)CO1
Concentration (Mus musculus [1]): 33 µM | Concentration (Mus musculus [2]): 3.2 µM | Concentration (Mus musculus [5]): 33 µM | Concentration (Mus musculus [7]): 1 µM | Concentration (Mus musculus [10]): 4 µM | Concentration (Mus musculus [8]): 11 µM

COC(=O)OCC(CO)CCn1cnc2cnc(N)nc21 (stereo unspecified)
Concentration (Mus musculus [1]): 54 µM | Concentration (Mus musculus [2]): 2.6 µM | Concentration (Mus musculus [3]): 4 µM | Concentration (Mus musculus [5]): 55 µM | Concentration (Mus musculus [7]): < 1 µM | Concentration (Mus musculus [8]): 22 µM

CCCC(=O)OCC(CO)CCn1cnc2cnc(N)nc21 (stereo unspecified)
Concentration (Mus musculus [1]): 64 µM | Concentration (Mus musculus [2]): 2 µM | Concentration (Mus musculus [3]): 7 µM | Concentration (Mus musculus [5]): 57 µM | Concentration (Mus musculus [7]): < 1 µM | Concentration (Mus musculus [8]): 28 µM

Nc1nc(O)c2ncn(CCC(CO)CO)c2n1
Concentration (Mus musculus [1]): 4.9 µM | Concentration (Mus musculus [2]): 1.1 µM | Concentration (Mus musculus [8]): 4 µM

CCC(=O)OCC(CCn1cnc2c(O)nc(N)nc21)COC(=O)CC
solubility [4]: 1.2 mg/mL (≈ 3.28 mM)

Nc1nc2c(ncn2CCC(CO)CO)c(=O)[nH]1 [PENCICLOVIR]
solubility [4]: 3 mg/mL (≈ 11.8 mM)

Reference: ChEMBL document CHEMBL1124547, “Prodrugs of the selective antiherpesvirus agent 9-[4-hydroxy-3-(hydroxymethyl)but-1-yl]guanine (BRL 39123) with improved gastrointestinal absorption properties” (J Med Chem, 1989)
